Results published in ChEMBL document CHEMBL1130099, “Stabilized analogs of thymopentin. 2. 1,2- and 3,4-ketomethylene pseudopeptides” (J Med Chem, 1997).

Assays:
CCRF-CEM [1] = assay: Binding efficacy expressed as counts remaining after competition was subtracted from total of Thymopentin and divided by the counts reduced by authentic Thymopentin; assay type: functional, Homo sapiens
In short: (§1)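 CEM cells at 5×10^6 cells/0.1 mL binding buffer, given unlabeled peptide over 10^-6 to 10^-3 M plus radiolabeled thymopentin (548 000 cpm), 30 min at 25 °C. Diluted with ice-cold buffer, washed twice by centrifugation, bound counts by scintillation. Efficacy = (total thymopentin binding − counts after competition)/(reduction by authentic thymopentin); mean ± SEM over repeated trials.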

CCRF-CEM [2] = assay: Ability to bound CEM cell measured as competition for displacement of radiolabeled Thymopentin from the receptor; assay type: functional, Homo sapiens; in short: as §1
Mus musculus = species on record: Mus musculus; assay: The plasma half life of compound was determined on heparin prepared by mouse plasma; Not degraded; assay type: ADME
In short: (§2)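 Half-life in heparinized mouse plasma: peptide incubated for variable times, then parent decrease and degradation products resolved and quantified by HPLC absorbance.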

[3] = The plasma half life of compound was determined on heparin prepared by human plasma; Not degraded; details: in vivo
[4] = The plasma half life of compound was determined on heparin prepared by human plasma.
[5] = The plasma half life of compound was determined on EDTA prepared by mouse plasma.; assay type: ADME
In short: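 Peptide incubated in EDTA-treated mouse plasma for variable times. Loss of parent and appearance of degradation products quantified by HPLC with absorbance detection; half-life in min.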

[6] = The plasma half life of compound was determined on heparin prepared by mouse plasma.; assay type: ADME; in short: as §2

Compound | Binding (CCRF-CEM [1]) | Binding competition (CCRF-CEM [2]) | also measured
CC(C)[C@H](CC(=O)[C@H](CC(=O)O)NC(=O)[C@@H]1CCCN1C(=O)[C@H](N)CCCN=C(N)N)C(=O)N[C@@H](Cc1ccccc1)C(=O)O | 72% | 1686 mean counts | 
CCCC[C@H](CC(=O)[C@@H](N)CCCN=C(N)N)C(=O)N[C@@H](CC(=O)O)C(=O)N[C@@H](C(=O)N[C@@H](Cc1ccccc1)C(=O)O)C(C)C | 71% | 1713 mean counts | 
CC(C)[C@H](CC(=O)[C@H](CC(=O)O)NC(=O)[C@H](CCCCN)N(C)C(=O)[C@@H](N)CCCN=C(N)N)C(=O)N[C@@H](Cc1ccccc1)C(=O)O | 13% | 2820 mean counts | T1/2 (Mus musculus): Not degraded; T1/2 [3]: Not degraded
CC(C)[C@H](CC(=O)[C@H](CC(=O)O)NC(=O)[C@@H]1CCCN1C(=O)[C@H](N)CCCN=C(N)N)C(=O)N[C@@H](Cc1ccccc1)C(N)=O | 20% | 2692 mean counts | 
CCCC[C@H](CC(=O)[C@@H](N)CCCN=C(N)N)C(=O)N[C@@H](CC(=O)O)C(=O)N[C@H](C(=O)N[C@@H](Cc1ccccc1)C(=O)O)C(C)C (stereo in doubt; 2a-A) | 44% | 2222 mean counts | half-life [4]: 12.5 min
CCCC[C@H](CC(=O)[C@@H](N)CCCN=C(N)N)C(=O)N[C@@H](CC(=O)O)C(=O)N[C@H](C(=O)N[C@@H](Cc1ccccc1)C(=O)O)C(C)C (stereo in doubt; 2a-B) | 47% | 2176 mean counts | 
CCCC[C@H](CC(=O)[C@@H](N)CCCN=C(N)N)C(=O)N[C@@H](CC(=O)O)C(=O)N[C@H](C(=O)N[C@@H](Cc1ccccc1)C(=O)O)C(C)C (stereo in doubt; 2a-C) | 20% | 2687 mean counts | 
CCCC[C@H](CC(=O)[C@@H](N)CCCN=C(N)N)C(=O)N[C@@H](CC(=O)O)C(=O)N[C@H](C(=O)N[C@@H](Cc1ccccc1)C(=O)O)C(C)C (stereo in doubt; 2a-D) | 39% | 2333 mean counts | 
CCCC[C@H](CC(=O)[C@@H](N)CCCN=C(N)N)C(=O)N[C@@H](CC(=O)O)C(=O)N[C@H](C(=O)N[C@@H](Cc1ccccc1)C(N)=O)C(C)C (stereo in doubt; 2b-A) |  | 3627 mean counts | 
CCCC[C@H](CC(=O)[C@@H](N)CCCN=C(N)N)C(=O)N[C@@H](CC(=O)O)C(=O)N[C@H](C(=O)N[C@@H](Cc1ccccc1)C(N)=O)C(C)C (stereo in doubt; 2b-B) | 0% | 3648 mean counts | 
CC(C)[C@H](CC(=O)[C@H](CC(=O)O)NC(=O)[C@H](CCCCN)NC(=O)[C@@H](N)CCCN=C(N)N)C(=O)N[C@@H](Cc1ccccc1)C(=O)O (stereo in doubt; 3a-A) | 115% | 844 mean counts | half-life [5]: 5.8 min; half-life [6]: 2.4 min; half-life [4]: 2.7 min
CC(C)[C@H](CC(=O)[C@H](CC(=O)O)NC(=O)[C@H](CCCCN)NC(=O)[C@@H](N)CCCN=C(N)N)C(=O)N[C@@H](Cc1ccccc1)C(=O)O (stereo in doubt; 3a-B) | 103% | 1091 mean counts | 
CCCC[C@H](NC(=O)[C@@H](N)CCCN=C(N)N)C(=O)N[C@@H](CC(=O)O)C(=O)C[C@H](C(=O)N[C@@H](Cc1ccccc1)C(=O)O)C(C)C (stereo in doubt; 3b-A) | 96% | 1232 mean counts | 
CCCC[C@H](NC(=O)[C@@H](N)CCCN=C(N)N)C(=O)N[C@@H](CC(=O)O)C(=O)C[C@H](C(=O)N[C@@H](Cc1ccccc1)C(=O)O)C(C)C (stereo in doubt; 3b-B) | 85% | 1447 mean counts | 
C[C@H](CC(=O)[C@H](CC(=O)O)NC(=O)[C@H](CCCCN)NC(=O)[C@@H](N)CCCN=C(N)N)C(=O)N[C@@H](Cc1ccccc1)C(=O)O (stereo in doubt; 3e-A) | 47% | 2172 mean counts | 
C[C@H](CC(=O)[C@H](CC(=O)O)NC(=O)[C@H](CCCCN)NC(=O)[C@@H](N)CCCN=C(N)N)C(=O)N[C@@H](Cc1ccccc1)C(=O)O (stereo in doubt; 3e-B) | 24% | 2606 mean counts | 
